Laboratory results published in ChEMBL document CHEMBL5303300, “EUbOPEN Chemogenomics Library - Multiplex” (2023).
Values joined by “and” are separate entries in the source; they are usually repeats but may differ in a detail not shown here. Identical values can stand only once.

Columns and labels:
Fibroblast = test: Multiplex assay against human fibroblast; type: toxicity, cell-based; conditions: number of replicates 2
Procedure, shortened: (§1)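 Cells stained live at seeding with Hoechst33342, BioTracker Green Microtubule Cytoskeleton Dye, MitoTracker Red and Annexin V Alexa Fluor 680 were imaged on a CQ1 microscope at 37°C and 5% CO2 after compound addition. Their classification by CellPathfinder machine-learning gating ran from Hoechst high-intensity objects versus normal cells, to healthy, pyknosed or fragmented nuclei among normal cells, to mitotic or apoptotic among pyknosed cells. Tubulin, mitochondrial-mass and membrane-permeability phenotypes are per cents of healthy-nucleus cells.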

HEK-293T = test: Multiplex assay against HEK293T; type: toxicity, cell-based; conditions: human, number of replicates 2; procedure, shortened: as §1
[1] = 12 h, 1 µM, compound concentration 1 uM
[2] = 12 h, 10 µM, compound concentration 10 uM
[3] = 24 h, 1 µM, compound concentration 1 uM
[4] = 24 h, 10 µM, compound concentration 10 uM
[5] = 48 h, 1 µM, compound concentration 1 uM
[6] = 48 h, 10 µM, compound concentration 10 uM

Br.Oc1cc2c(cc1O)C(c1ccccc1)CNCC2 (stereo unspecified)
Population Apoptotic (%) (Fibroblast; [1]): 86% and 44% | Population Fragmented Nuclei (%) (Fibroblast; [1]): 18% and 16% | Population Healthy Nuclei (%) (Fibroblast; [1]): 73% | Population Hoechst High Intensity Objects (%) (Fibroblast; [1]): 0% | Population Membrane Permeable-Phenotype (%) (Fibroblast; [1]): 5% and 4% | Population Mitochondria Different-Phenotype (%) (Fibroblast; [1]): 0% and 1% | Population Normal (%) (Fibroblast; [1]): 100% and 99% | Population Pyknosed Nuclei (%) (Fibroblast; [1]): 8% and 10% | Population Tubulin-Different-Phenotype (%) (Fibroblast; [1]): 7% and 6% | Total Cell Count (Fibroblast; [1]): 185 and 180 | Population Apoptotic (%) (Fibroblast; [2]): 76% and 66% | Population Fragmented Nuclei (%) (Fibroblast; [2]): 13% and 12% | Population Healthy Nuclei (%) (Fibroblast; [2]): 76% and 79% | Population Hoechst High Intensity Objects (%) (Fibroblast; [2]): 0% | Population Membrane Permeable-Phenotype (%) (Fibroblast; [2]): 2% | Population Mitochondria Different-Phenotype (%) (Fibroblast; [2]): 0% and 4% | Population Mitotic Cells (%) (Fibroblast; [2]): 23% and 33% | Population Normal (%) (Fibroblast; [2]): 100% | Population Pyknosed Nuclei (%) (Fibroblast; [2]): 9% and 8% | Population Tubulin-Different-Phenotype (%) (Fibroblast; [2]): 15% and 11% | Total Cell Count (Fibroblast; [2]): 132 and 172 | Population Apoptotic (%) (Fibroblast; [3]): 31% and 66% | Population Fragmented Nuclei (%) (Fibroblast; [3]): 18% and 16% | Population Healthy Nuclei (%) (Fibroblast; [3]): 69% and 76% | Population Hoechst High Intensity Objects (%) (Fibroblast; [3]): 0% | Population Membrane Permeable-Phenotype (%) (Fibroblast; [3]): 6% and 4% | Population Mitochondria Different-Phenotype (%) (Fibroblast; [3]): 0% | Population Mitotic Cells (%) (Fibroblast; [3]): 68% and 33% | Population Normal (%) (Fibroblast; [3]): 100% | Population Pyknosed Nuclei (%) (Fibroblast; [3]): 11% and 6% | Population Tubulin-Different-Phenotype (%) (Fibroblast; [3]): 6% and 2% | Total Cell Count (Fibroblast; [3]): 187 and 183 | Population Apoptotic (%) (Fibroblast; [4]): 80% and 50% | Population Fragmented Nuclei (%) (Fibroblast; [4]): 12% and 13% | Population Healthy Nuclei (%) (Fibroblast; [4]): 84% and 79% | Population Hoechst High Intensity Objects (%) (Fibroblast; [4]): 0% | Population Membrane Permeable-Phenotype (%) (Fibroblast; [4]): 1% | Population Mitochondria Different-Phenotype (%) (Fibroblast; [4]): 0% and 1% | Population Mitotic Cells (%) (Fibroblast; [4]): 20% and 50% | Population Normal (%) (Fibroblast; [4]): 100% | Population Pyknosed Nuclei (%) (Fibroblast; [4]): 3% and 7% | Population Tubulin-Different-Phenotype (%) (Fibroblast; [4]): 9% and 13% | Total Cell Count (Fibroblast; [4]): 140 and 169 | Population Apoptotic (%) (Fibroblast; [5]): 90% and 54% | Population Fragmented Nuclei (%) (Fibroblast; [5]): 18% and 14% | Population Healthy Nuclei (%) (Fibroblast; [5]): 75% and 79% | Population Hoechst High Intensity Objects (%) (Fibroblast; [5]): 0% | Population Membrane Permeable-Phenotype (%) (Fibroblast; [5]): 2% | Population Mitochondria Different-Phenotype (%) (Fibroblast; [5]): 0% | Population Normal (%) (Fibroblast; [5]): 100% | Population Pyknosed Nuclei (%) (Fibroblast; [5]): 5% | Population Tubulin-Different-Phenotype (%) (Fibroblast; [5]): 4% and 3% | Total Cell Count (Fibroblast; [5]): 175 and 194 | Population Apoptotic (%) (Fibroblast; [6]): 25% and 42% | Population Fragmented Nuclei (%) (Fibroblast; [6]): 19% and 17% | Population Healthy Nuclei (%) (Fibroblast; [6]): 77% and 78% | Population Hoechst High Intensity Objects (%) (Fibroblast; [6]): 0% | Population Membrane Permeable-Phenotype (%) (Fibroblast; [6]): 0% and 1% | Population Mitochondria Different-Phenotype (%) (Fibroblast; [6]): 0% | Population Mitotic Cells (%) (Fibroblast; [6]): 75% and 57% | Population Normal (%) (Fibroblast; [6]): 100% | Population Pyknosed Nuclei (%) (Fibroblast; [6]): 2% and 3% | Population Tubulin-Different-Phenotype (%) (Fibroblast; [6]): 10% and 9% | Total Cell Count (Fibroblast; [6]): 163 and 182 | Population Apoptotic (%) (HEK-293T; [1]): 30% and 41% | Population Fragmented Nuclei (%) (HEK-293T; [1]): 5% and 3% | Population Healthy Nuclei (%) (HEK-293T; [1]): 85% | Population Hoechst High Intensity Objects (%) (HEK-293T; [1]): 6% and 4% | Population Membrane Permeable-Phenotype (%) (HEK-293T; [1]): 4% and 2% | Population Mitochondria Different-Phenotype (%) (HEK-293T; [1]): 9% and 10% | Population Mitotic Cells (%) (HEK-293T; [1]): 69% and 58% | Population Normal (%) (HEK-293T; [1]): 93% and 95% | Population Pyknosed Nuclei (%) (HEK-293T; [1]): 9% and 10% | Population Tubulin-Different-Phenotype (%) (HEK-293T; [1]): 45% and 42% | Total Cell Count (HEK-293T; [1]): 950 and 793 | Population Apoptotic (%) (HEK-293T; [2]): 36% and 47% | Population Fragmented Nuclei (%) (HEK-293T; [2]): 4% and 3% | Population Healthy Nuclei (%) (HEK-293T; [2]): 86% and 88% | Population Hoechst High Intensity Objects (%) (HEK-293T; [2]): 7% and 5% | Population Membrane Permeable-Phenotype (%) (HEK-293T; [2]): 2% and 0% | Population Mitochondria Different-Phenotype (%) (HEK-293T; [2]): 12% and 21% | Population Mitotic Cells (%) (HEK-293T; [2]): 63% and 52% | Population Normal (%) (HEK-293T; [2]): 92% and 94% | Population Pyknosed Nuclei (%) (HEK-293T; [2]): 8% | Population Tubulin-Different-Phenotype (%) (HEK-293T; [2]): 51% and 55% | Total Cell Count (HEK-293T; [2]): 631 and 499 | Population Apoptotic (%) (HEK-293T; [3]): 20% and 36% | Population Fragmented Nuclei (%) (HEK-293T; [3]): 6% and 5% | Population Healthy Nuclei (%) (HEK-293T; [3]): 89% | Population Hoechst High Intensity Objects (%) (HEK-293T; [3]): 8% and 9% | Population Membrane Permeable-Phenotype (%) (HEK-293T; [3]): 3% and 2%
